The values below come from ChEMBL document CHEMBL1121786, “Studies on position 1 of angiotensin II: effects on affinity and duration of action from alkyl amide substitution” (J Med Chem, 1981).

Data set [1] is filed under the species Oryctolagus cuniculus. Put plainly: In vitro intrinsic activity was determined against rabbit aorta and expressed as factor F at t3/4. Format: functional.
Data set [2] is filed under the species Oryctolagus cuniculus. The experiment in a line: In vitro intrinsic activity against rabbit aorta and value was reported as factor between the hypertensin and the compound. Format: functional. The method, boiled down:
(§1)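 Isolated aortic tissue in a bath aerated with 95% O2/5% CO2 under 2.0 g initial tension, readjusted during a 60–90 min equilibration with bath fluid changed every 10–15 min. Concentrations are final bath concentrations. Peptides are kept as 1 mg/mL stocks in distilled water at -20 °C for up to 14 days and diluted in 0.9% saline just before use.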

The species named for data set [3] is Oryctolagus cuniculus. The experiment in a line: In vitro intrinsic activity was determined against rabbit aorta and expressed as alpha E. In kind it is functional. The method, boiled down:
as §1

Data set [4] has as its system Rattus norvegicus. Put plainly: In vivo intrinsic activity against rat aorta and value was reported as factor between the hypertensin and the compound. In kind it is functional. The procedure, abridged:
(§2)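 Male Wistar rats (~250 g) are anesthetized with urethane 1.4 g/kg sc, with jugular vein and carotid artery cannulated. Peptides are diluted in 0.9% saline from 1 mg/mL aqueous stocks and injected intravenously. Arterial blood pressure is recorded through the carotid cannula with a pressure transducer.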

For data set [5], the system named is Rattus norvegicus. The experiment in a line: In vivo intrinsic activity was determined against rat aorta and percent increase in blood pressure was reported. Format: functional. The procedure, abridged: as §2
The species named for data set [6] is Oryctolagus cuniculus. The experiment in a line: In vitro intrinsic activity was determined against rabbit aorta and time taken to ralax maximally contracted tissue to 25% was reported. In kind it is functional. Further details: unit not given beside the values. The procedure, abridged: (§3)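 Aortic strips are held in an aerated (95% O2/5% CO2) bath under 2.0 g tension after a 60–90 min equilibration. At maximal agonist contraction, unbound peptide is removed by several washes and the time for tension to fall back toward the pre-contraction level is recorded. Peptides are diluted in 0.9% saline from 1 mg/mL aqueous stocks immediately before use.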

The species named for data set [7] is Oryctolagus cuniculus. Put plainly: In vitro intrinsic activity was determined against rabbit aorta and percent increase in blood pressure was reported. Format: functional.
The species entered for data set [8] is Oryctolagus cuniculus. Put plainly: In vitro intrinsic activity was determined against rabbit aorta and expressed as factor F at t1/2. Format: functional.
The species named for data set [9] is Oryctolagus cuniculus. Put plainly: In vitro intrinsic activity was determined against rabbit aorta and expressed as negative logarithm of half maximal dose. The procedure, abridged:
as §1

The species named for data set [10] is Oryctolagus cuniculus. Put plainly: In vitro intrinsic activity was determined against rabbit aorta and time taken to ralax maximally contracted tissue to 50% was reported. In kind it is functional. The method, boiled down: as §3

In the data set listed under Oryctolagus cuniculus [1], `CC[C@H](C)[C@H](NC(=O)[C@H](Cc1ccc(O)cc1)NC(=O)[C@@H](NC(=O)[C@H](CCCN=C(N)N)NC(=O)[C@@H](N)CC(=O)N(C(C)C)C(C)C)C(C)C)C(=O)N[C@@H](Cc1c[nH]cn1)C(=O)N1CCC[C@H]1C(=O)N[C@@H](Cc1ccccc1)C(=O)O` [listing 1 of 2 here] came in with an F3/4 of 4.2. This compound displayed an Activity in the data set filed under Oryctolagus cuniculus [2] of 11. Further, the “Alpha E” value in the data set filed under Oryctolagus cuniculus [3] was determined as 1. Further, the “Activity Factor” value with Rattus norvegicus [4] is listed as 14.3. The “Increase in blood pressure” value in the data set on Rattus norvegicus [5] is reported as 7%; in the data set listed under Oryctolagus cuniculus [7], 9%. In addition, the T3/4 in the data set listed under Oryctolagus cuniculus [6] is reported as 36.7. Also, the F1/2 in the data set listed under Oryctolagus cuniculus [8] is given as 2.9.
For the compound `CCCN(CCC)C(=O)C[C@H](N)C(=O)N[C@@H](CCCN=C(N)N)C(=O)N[C@H](C(=O)N[C@@H](Cc1ccc(O)cc1)C(=O)N[C@H](C(=O)N[C@@H](Cc1c[nH]cn1)C(=O)N1CCC[C@H]1C(=O)N[C@@H](Cc1ccccc1)C(=O)O)[C@@H](C)CC)C(C)C` [listing 1 of 2 here], in the data set listed under Oryctolagus cuniculus [9], the pD2 is on record as 6.93.
As to `CC[C@H](C)[C@H](NC(=O)[C@H](Cc1ccc(O)cc1)NC(=O)[C@@H](NC(=O)[C@H](CCCN=C(N)N)NC(=O)[C@@H](N)CC(=O)N(C)C)C(C)C)C(=O)N[C@@H](Cc1c[nH]cn1)C(=O)N1CCC[C@H]1C(=O)N[C@@H](Cc1ccccc1)C(=O)O` [listing 1 of 2 here], the F3/4 in the data set filed under Oryctolagus cuniculus [1] stood at 2.3. This compound also showed an Activity in the data set filed under Oryctolagus cuniculus [2] of 2.2. In addition, the “Alpha E” value in the data set listed under Oryctolagus cuniculus [3] is listed as 1. The “Activity Factor” value with Rattus norvegicus [4] was 3.3. In addition, the “Increase in blood pressure” value in the data set on Rattus norvegicus [5] is reported as 30%; in the data set listed under Oryctolagus cuniculus [7], 46%. This compound also came in with a T3/4 in the data set filed under Oryctolagus cuniculus [6] of 20. The same compound gave an F1/2 in the data set filed under Oryctolagus cuniculus [8] of 1.3.
`CC[C@H](C)[C@H](NC(=O)[C@H](Cc1ccc(O)cc1)NC(=O)[C@@H](NC(=O)[C@H](CCCN=C(N)N)NC(=O)[C@@H](N)CC(=O)N(C(C)C)C(C)C)C(C)C)C(=O)N[C@@H](Cc1c[nH]cn1)C(=O)N1CCC[C@H]1C(=O)N[C@@H](Cc1ccccc1)C(=O)O` [listing 2 of 2 here] displayed a pD2 in the data set listed under Oryctolagus cuniculus [9] of 6.69.
Consider `CC[C@H](C)[C@H](NC(=O)[C@H](Cc1ccc(O)cc1)NC(=O)[C@@H](NC(=O)[C@H](CCCN=C(N)N)NC(=O)[C@@H](N)CC(=O)N(C(C)C)C(C)C)C(C)C)C(=O)N[C@@H](Cc1c[nH]cn1)C(=O)N1CCC[C@@H]1C(=O)N[C@@H](Cc1ccccc1)C(=O)O`, for which the T1/2 in the data set filed under Oryctolagus cuniculus [10] was 14.3.
`CC[C@H](C)[C@H](NC(=O)[C@H](Cc1ccc(O)cc1)NC(=O)[C@@H](NC(=O)[C@H](CCCN=C(N)N)NC(=O)[C@@H](N)CC(=O)N(C)C)C(C)C)C(=O)N[C@@H](Cc1c[nH]cn1)C(=O)N1CCC[C@H]1C(=O)N[C@@H](Cc1ccccc1)C(=O)O` [listing 2 of 2 here]: in the data set listed under Oryctolagus cuniculus [9], the pD2 came to 7.39.
`CCCN(CCC)C(=O)C[C@H](N)C(=O)N[C@@H](CCCN=C(N)N)C(=O)N[C@H](C(=O)N[C@@H](Cc1ccc(O)cc1)C(=O)N[C@H](C(=O)N[C@@H](Cc1c[nH]cn1)C(=O)N1CCC[C@H]1C(=O)N[C@@H](Cc1ccccc1)C(=O)O)[C@@H](C)CC)C(C)C` [listing 2 of 2 here] came in with an F3/4 in the data set listed under Oryctolagus cuniculus [1] of 5.1. The compound also registered an Activity in the data set filed under Oryctolagus cuniculus [2] of 6.3. Also, in the data set listed under Oryctolagus cuniculus [3], the “Alpha E” value was determined as 1. Further, the “Activity Factor” value in the data set on Rattus norvegicus [4] amounted to 11.1. Besides, the “Increase in blood pressure” value with Rattus norvegicus [5] turned out to be 9%; in the data set listed under Oryctolagus cuniculus [7], 16%. In the data set listed under Oryctolagus cuniculus [6], this compound yielded a T3/4 of 44. The F1/2 in the data set filed under Oryctolagus cuniculus [8] turned out to be 3.7.
For the compound H-NRVYIHPF-OH, the F3/4 in the data set filed under Oryctolagus cuniculus [1] came out at 1. The compound also came in with a pD2 in the data set listed under Oryctolagus cuniculus [9] of 7.73. In the data set filed under Oryctolagus cuniculus [10], this compound returned a T1/2 of 5. This compound also yielded an Activity in the data set listed under Oryctolagus cuniculus [2] of 1. The “Alpha E” value in the data set filed under Oryctolagus cuniculus [3] is 1. Moreover, the “Activity Factor” value with Rattus norvegicus [4] is 1. Besides, the “Increase in blood pressure” value with Rattus norvegicus [5] and in the data set filed under Oryctolagus cuniculus [7] was 100% throughout. For the same compound, the T3/4 in the data set filed under Oryctolagus cuniculus [6] came to 8.7. Further, in the data set listed under Oryctolagus cuniculus [8], the F1/2 is 1.
In the data set listed under Oryctolagus cuniculus [10], `CC[C@H](C)[C@H](NC(=O)[C@H](Cc1ccc(O)cc1)NC(=O)[C@@H](NC(=O)[C@H](CCCN=C(N)N)NC(=O)[C@@H](N)CC(=O)N(C)C)C(C)C)C(=O)N[C@@H](Cc1c[nH]cn1)C(=O)N1CCC[C@@H]1C(=O)N[C@@H](Cc1ccccc1)C(=O)O` showed a T1/2 of 6.7.
`CCCN(CCC)C(=O)C[C@H](N)C(=O)N[C@@H](CCCN=C(N)N)C(=O)N[C@H](C(=O)N[C@@H](Cc1ccc(O)cc1)C(=O)N[C@H](C(=O)N[C@@H](Cc1c[nH]cn1)C(=O)N1CCC[C@@H]1C(=O)N[C@@H](Cc1ccccc1)C(=O)O)[C@@H](C)CC)C(C)C` gave a T1/2 in the data set filed under Oryctolagus cuniculus [10] of 18.7.
